Bioassay records (PubChem BioAssay)
A1 inh – caspase 3/7 activation in MEF A1-2A-BIM cells, primary screen, A1 inhibitor project, cell-based, luminescence, HTS; Caspase-Glo 3/7 luminescence, 3 h; percent of clofoctol response, vehicle zero; caspase activation, % (no concentration beside the values); 0.066% of 330,000 active; AID 2462, 2010;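 active = over half of replicate activation scores above 10%, or exactly half above 10 with the replicate mean above 10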
CHOP UPR activ – activators of apoptotic CHOP UPR arm, primary screen, cell-based, CHO-CHOP luciferase reporter, luminescence, uHTS; UPR activation; percent of tunicamycin response over DMSO baseline; AID 449763, 2010; 0.34% of 330,000 active; activation, % at 10 µM;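 active = at 10 µM dose, activation of 40% or more, normalized to positive control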;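 note: 100% = tunicamycin at 10 µg/mL and 0% = DMSO alone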
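Assay system: CHO-CHOP cells, stable luciferase reporter of PERK-eIF2a-CHOP signalling / Buffer or medium: F12 plus 10% serum / Compound dosing: one dose, 10 µM in 0.5% DMSO / Times: 6 h compound treatment, 37 °C / Technique: luciferase luminescence / Read-out: % reporter activation, DMSO baseline versus tunicamycin full activation / Benchmarks: tunicamycin and DMSO controls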
CHOP inh – inhibitors of CHOP promoter induction, primary screen, cell-based, unfolded protein response, luciferase reporter; AID 2732, 2010; 3.8% of 220,000 active; CHO-K1 CHOP-promoter luciferase, tunicamycin-induced, 15-18 h; inhibition, % at 10 µM;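 active = compounds that reduced the stress-induced luciferase reporter signal by more than about 70% of percent inhibition, limit read from the data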;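 note: 0% = tunicamycin plus vehicle and 100% = wells without tunicamycin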
UPR XBP1 act – activators of adaptive XBP1 UPR arm, primary screen, cell-based, CHO-XBP1 luciferase reporter, luminescence, uHTS | 0.33% of 330,000 active | activation, % at 20 µM | IRE1-XBP1 UPR activation; percent of tunicamycin response, DMSO as zero;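 active = versus positive control, 20 µM dose yields 30% or more activation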;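 note: 100% = tunicamycin at 10 µg/mL and 0% = DMSO only wells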
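Material – CHO cell line with stable XBP1 luciferase reporter · Buffer or medium – F12 plus 10% FBS · Compound – single point, 20 µM final compound, 1% DMSO · Schedule – 16-18 h cell attachment at 37 °C, then 6 h compound exposure · Signal – Steady-Glo luminescence read · Benchmarks – high control tunicamycin 10 µg/mL final, low control DMSO vehicle only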
Numbers without * were called inactive; ? = inconclusive; . = no result shown. The full list was thinned out, with hits kept by preference.

SMILES | A1 inh | CHOP UPR activ | CHOP inh | UPR XBP1 act
Clc1ccc(OCc2nnc(SCCN3CCCCC3)n2Cc2ccco2)cc1 | 0 | 2 | 30 | 2
S=C1NC2=C(CCC/C2=C\c2ccccc2)C(c2ccccc2)N1 (stereo not drawn) | 0 | -2 | 40 | 0
COc1cnc(-c2ccccc2)nc1Oc1cccc(C)c1C | 0 | -2 | 78* | -2
COc1ccc(S(=O)(=O)N2CCN(c3cc(-c4ccccc4)nc4ncnn34)CC2)cc1 | 0 | 3 | 60 | 2
O=C1/C(=C\c2ccco2)CCC/C1=C\c1ccco1 | 0 | 4 | 87* | 4
CC(C)c1ccc(C2/C(=C(/O)c3ccccc3)C(=O)C(=O)N2CCCN2CCOCC2)cc1 (stereo not drawn) | 0 | 0 | . | 0
Cc1ccc(-n2cc(CNCCc3cscn3)c(-c3ccc(F)cc3)n2)cc1 | 0 | 0 | 85* | 0
CC1CCCC(NC(=O)COC(=O)c2ccccc2NC(=O)c2ccco2)C1C (stereo not drawn) | 1 | -2 | 92* | 1
Clc1cc(Cl)c(OCc2nc(-c3ccccn3)no2)cc1Cl | -8 | 1 | 96* | 2
CCOC(=O)c1sc(Nc2ccc(C)cc2C)nc1C | 0 | 2 | 93* | 2
c1ccc(-c2nnc3sc(CN4CCC5(CC4)OCCO5)cn23)cc1 | 0 | 1 | 77* | 0
CC1Cc2ccccc2N1c1ncnc(N)c1[N+](=O)[O-] (stereo not drawn) | 1 | -4 | 72* | -6
COc1ccc(Br)cc1CNC(=O)CCC(=O)n1nc(C)c2ccccc21 | -1 | 0 | . | -4
C=CCNC(=S)N1CCC(C(=O)c2ccc3c(c2)OCCO3)CC1 | 0 | 4 | 0 | 3
Cc1cc(C)c2c(=O)n(CC(=O)N3CCC(Cc4ccccc4)CC3)sc2n1 | . | 41* | 107* | -3
Cc1cc(C)cc(NC(=O)Nc2ccc(-n3ccc(C(F)(F)F)n3)cc2)c1 | 0 | 3 | 83* | -1
O=C(Cc1ccc(Cl)cc1)Nc1cccc(S(=O)(=O)N2CCCCC2)c1 | 0 | 0 | . | -2
Cc1cc(=O)n(-c2ccccc2)n1C | . | -1 | . | -1
COc1ccc(-c2cc(C(=O)NCc3cccs3)no2)cc1 | -4 | 5 | -2 | 3
CCOC(=O)c1cc2c(=O)n3ccccc3nc2n(Cc2ccco2)c1=NC(=O)c1ccccc1OC | ? | 1 | 72* | -3
Cc1nn(C)c(Nc2ccc(Br)cc2)c1Br | 0 | 0 | 74* | -1
COC(=O)CNc1nc(Cl)nc(Nc2ccc(Cl)cc2)n1 | 0 | 3 | 74* | -1
COc1ccc(-c2nnc(SCC3CCCO3)n2C)cc1 (stereo not drawn) | 0 | 4 | -2 | 0
CCN1CCN(Cc2ccc(NC(=O)c3cc(NC(=O)c4cc(-c5ccc(OC)cc5)n[nH]4)cc(OC)c3)cc2C(F)(F)F)CC1 | -1 | 0 | 87* | 4
Nc1ncnc(Sc2ccccc2)c1[N+](=O)[O-] | -2 | -2 | 24 | -1
SMILES | A1 inh | CHOP UPR activ | CHOP inh | UPR XBP1 act
Cc1cc2oc(C(=O)NCc3ccccc3)cc(=O)c2cc1C | 0 | -1 | . | 2
CCOC(=O)c1c(NC(=O)CSc2c[nH]c3ccccc23)sc2c1CCC2 | 0 | 2 | 49 | -2
O=C(Cn1nnc(-c2ccccc2)n1)NNC(=O)c1ccccc1 | 1 | -1 | -1 | -1
COc1ccc(N2CCN(S(=O)(=O)c3ccc4c(c3)CCCC4)CC2)c([N+](=O)[O-])c1 | 1 | 6 | 71* | -4
COc1ccc(Cl)cc1NC(=O)c1cc(-c2ccccc2O)n[nH]1 | 0 | 2 | -16 | -1
O=C(C1CCC(Cn2c(=S)[nH]c3ccccc3c2=O)CC1)N1CCN(c2ccccc2)CC1 (stereo not drawn) | 0 | 1 | . | -2
CCOC(=O)c1c2ccc(OCC(=O)N/N=C/c3ccccc3C(F)(F)F)cc2n2ccccc12 | . | . | 96* | .
CCOc1ccc(-c2c(=O)n(OCc3ccc([N+](=O)[O-])cc3)c3ccccc3[n+]2[O-])cc1 | 0 | 18 | 61 | 36*
Cc1ccccc1-c1nc2cc(Cl)ccc2o1 | -4 | 2 | 37 | 5
COc1cccc(-c2nc(N3CCCCC3)c3ccccc3n2)c1O | 1 | -2 | . | 5
CCOC(=O)c1nnn(-c2nonc2N)c1CN1CCCCCC1 | 2 | 1 | 28 | -1
O=C(/C=C/c1ccc(Cl)cc1Cl)N(Cc1ccc(Cl)cc1)C1CCS(=O)(=O)C1 (stereo not drawn) | 0 | 1 | 79* | -3
CCOc1cc(/C=N/NC(=O)CN2CCOCC2)ccc1OCc1ccc(Cl)cc1 | 1 | 0 | 21 | -1
COc1cc(NC(=O)c2csc3c2CCCC3)ncn1 | -3 | 4 | 72* | 0
O=C(Nc1ccc(Cl)c([N+](=O)[O-])c1)C(Sc1ccccc1)c1ccccc1 (stereo not drawn) | 0 | 5 | 83* | 2
CN(Cc1ccccc1)C(=O)[C@@H]1CCCN1S(=O)(=O)c1ccc(Cl)cc1 | 0 | 2 | . | -3
O=C(CCl)Nc1cccc(S(=O)(=O)N2CCCCCC2)c1 | 1 | 15 | 93* | -1
CCOc1ccccc1C(=O)Nc1nnc(C(C)C)s1 | -2 | 3 | 76* | 9
CC(=O)Nc1cc(-c2nn(C)c(=O)c3ccccc23)ccc1N1CCOCC1 | 0 | 3 | -11 | 2
O/N=C(\c1ccc(Cl)cc1)c1cc2ccccc2o1 | 1 | 1 | 85* | 1
Cn1c(-c2cccc(F)c2)nc2c1c(=O)[nH]c(=O)n2Cc1ccccc1 | 0 | -2 | . | 2
CC(=O)c1ccccc1OCC(O)CN1CCN(C(c2ccccc2)c2ccccc2)CC1 (stereo not drawn) | 0 | 0 | 75* | -2
Cc1cccc(/C=C2\CCC(=C3SCCCS3)C2=O)c1 | 0 | -8 | 78* | -12
COc1nc(Nc2cccc(C)c2)nc(N2CCCCC2)n1 | 1 | 2 | 71* | 2
CC(C)COc1ccc(-c2nnc(-c3ccco3)o2)cc1 | -6 | -1 | 78* | -2
NS(=O)(=O)c1ccc(CCNC(=O)COC(=O)c2nc(Cl)ccc2Cl)cc1 | 1 | 6 | . | -1
CCCCc1ccc(NC(=O)COc2ccc(C(=O)Nc3ccccc3OCC)cc2)cc1 | 0 | 8 | 82* | 3
Cc1ccc(-c2[nH]ncc2CNCCc2cnn(-c3ccccc3)c2)cc1C | 1 | 1 | 14 | -2
O=C(Nc1cccnc1)c1sc2cccc(F)c2c1Cl | -1 | 2 | 39 | 1
Cn1c(SCC(=O)Nc2cccc(F)c2)nnc1-c1cc2ccccc2o1 | 1 | 0 | 74* | 0
